One data set concerns LNCaP. The data set can be described thus: Potency index, ratio of curcumin IC50 to test compound IC50 for human LNCAP cells. Format: functional.
Settings: not given
Take `CCC(C)n1ccnc1/C=C/C(=O)/C=C/c1nn(C)cc1Br` (stereo unspecified): the “Ratio IC50” value turned out to be 44.

For `CCC(C)n1ccnc1/C=C/C(=O)/C=C/c1cccc(C)n1` (stereo unspecified), the “Ratio IC50” value stood at 52.

For the compound `CCCn1c(/C=C/C(=O)/C=C/c2ccccn2)nc2ccccc21`, the “Ratio IC50” value is 80.

In the case of `CCCC(C)n1ccnc1/C=C/C(=O)/C=C/c1nc2ccccc2n1C(C)CCC` (stereo unspecified), the “Ratio IC50” value was 37.

Turning to `CCC(C)n1ccnc1/C=C/C(=O)/C=C/c1cc(C)on1` (stereo unspecified), the “Ratio IC50” value is listed as 57.

With `CCC(C)n1ccnc1/C=C/C(=O)/C=C/c1nccs1` (stereo unspecified), the “Ratio IC50” value is 80.

In the case of `Cc1nc(C(F)(F)F)c(/C=C/C(=O)/C=C/c2nc3ccccc3n2C(C)C)s1`, the “Ratio IC50” value was 45.

The test system of a further data set is PWR-1E. The data set can be described thus: Potency index, ratio of curcumin IC50 to test compound IC50 for human PWR-1E cells expressing androgen receptor and PSA. It is filed as functional.
Settings: not given
As for `CCC(C)n1ccnc1/C=C/C(=O)/C=C/c1nn(C)cc1Br` (stereo unspecified), the “Ratio IC50” value is 63.

Take `CCC(C)n1ccnc1/C=C/C(=O)/C=C/c1cccc(C)n1` (stereo unspecified): the “Ratio IC50” value came out at 68.

For `CCCn1c(/C=C/C(=O)/C=C/c2ccccn2)nc2ccccc21`, the “Ratio IC50” value came out at 443.

Turning to `CCCC(C)n1ccnc1/C=C/C(=O)/C=C/c1nc2ccccc2n1C(C)CCC` (stereo unspecified), the “Ratio IC50” value was found to be 221.

Turning to `CCC(C)n1ccnc1/C=C/C(=O)/C=C/c1cc(C)on1` (stereo unspecified), the “Ratio IC50” value is given as 81.

`CCC(C)n1ccnc1/C=C/C(=O)/C=C/c1nccs1` (stereo unspecified): the “Ratio IC50” value is listed as 63.

On to `Cc1nc(C(F)(F)F)c(/C=C/C(=O)/C=C/c2nc3ccccc3n2C(C)C)s1`, for which the “Ratio IC50” value was 177.

System in a further data set: not listed separately
Briefly: Drug level in human liver microsomes treated with (1E,4E)-1-(1-(sec-Butyl)1H-imidazol-2-yl)-5-(2-methyl-4-(trifluoromethyl)thiazol-5-yl)penta-1,4-dien-3-one at 10 mM after 60 mins by UHPLC analysis. Format: ADME, microsome.
Settings: not given
In short, it runs like this:
(§1)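 Pooled human liver microsomes in potassium phosphate buffer (pH 7.4) with NADPH solutions A and B were preincubated for 5 min at 37 °C. Compound was then added from a 10 mM stock (3 μL into 300 μL total) and incubated 60 min at 37 °C. Reactions were quenched with an equal volume of methanol and centrifuged (10,000 × g, 4 min, 4 °C). Supernatant went to UHPLC–high-resolution MS for metabolite identification.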
For orientation: Liver microsomes are a subcellular fraction often used to study metabolism.
As for `CCC(C)n1ccnc1/C=C/C(=O)/C=C(\O)c1sc(C)nc1C(F)(F)F` (stereo unspecified), the Drug metabolism entry was “Metabolite_Detected”.

Regarding `CCC(C)n1cc(O)nc1/C=C/C(=O)/C=C/c1sc(C)nc1C(F)(F)F` (stereo unspecified), the Drug metabolism entry is reported as “Metabolite_Detected”.

As to `CCC(C)n1ccnc1/C(O)=C/C(=O)/C=C/c1sc(C)nc1C(F)(F)F` (stereo unspecified), the Drug metabolism entry is recorded as “Metabolite_Detected”.

The test system of a further data set is PC-3. The data set can be described thus: Potency index, ratio of curcumin IC50 to test compound IC50 for human PC3 cells.
Settings: not given
It is filed as functional.
Turning to `CCC(C)n1ccnc1/C=C/C(=O)/C=C/c1nn(C)cc1Br` (stereo unspecified), the “Ratio IC50” value was 76.

On to `CCC(C)n1ccnc1/C=C/C(=O)/C=C/c1cccc(C)n1` (stereo unspecified), for which the “Ratio IC50” value is 98.

`CCCn1c(/C=C/C(=O)/C=C/c2ccccn2)nc2ccccc21`: the “Ratio IC50” value is given as 102.

For the compound `CCCC(C)n1ccnc1/C=C/C(=O)/C=C/c1nc2ccccc2n1C(C)CCC` (stereo unspecified), the “Ratio IC50” value was 182.

Regarding `CCC(C)n1ccnc1/C=C/C(=O)/C=C/c1cc(C)on1` (stereo unspecified), the “Ratio IC50” value came out at 82.

In the case of `CCC(C)n1ccnc1/C=C/C(=O)/C=C/c1nccs1` (stereo unspecified), the “Ratio IC50” value is 64.

As to `Cc1nc(C(F)(F)F)c(/C=C/C(=O)/C=C/c2nc3ccccc3n2C(C)C)s1`, the “Ratio IC50” value came to 75.

The subject of another data set is DU-145. The data set can be described thus: Potency index, ratio of curcumin IC50 to test compound IC50 for human DU145 cells. It is filed as functional.
Settings: not given
Regarding `CCC(C)n1ccnc1/C=C/C(=O)/C=C/c1nn(C)cc1Br` (stereo unspecified), the “Ratio IC50” value came to 94.

As for `CCC(C)n1ccnc1/C=C/C(=O)/C=C/c1cccc(C)n1` (stereo unspecified), the “Ratio IC50” value was 90.

With `CCCn1c(/C=C/C(=O)/C=C/c2ccccn2)nc2ccccc21`, the “Ratio IC50” value is 82.

For the compound `CCCC(C)n1ccnc1/C=C/C(=O)/C=C/c1nc2ccccc2n1C(C)CCC` (stereo unspecified), the “Ratio IC50” value stood at 94.

Regarding `CCC(C)n1ccnc1/C=C/C(=O)/C=C/c1cc(C)on1` (stereo unspecified), the “Ratio IC50” value turned out to be 50.

As to `CCC(C)n1ccnc1/C=C/C(=O)/C=C/c1nccs1` (stereo unspecified), the “Ratio IC50” value was found to be 62.

In the case of `Cc1nc(C(F)(F)F)c(/C=C/C(=O)/C=C/c2nc3ccccc3n2C(C)C)s1`, the “Ratio IC50” value turned out to be 46.

The next data set has as its system LNCaP. Briefly: Antiproliferative activity against human LNCAP cells assessed as decrease in cell viability after 3 days by WST assay. Format: functional, cell-based. The settings on record: 72 h. In short, it runs like this:
(§2)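 Cells were seeded at 3,200 per well. PC-3 and LNCaP were grown in RPMI-1640 and DU-145 in EMEM, each with 10% FBS and 1% penicillin/streptomycin, at 37 °C and 5% CO2. Cells were exposed for 3 days to at least five concentrations, with DMSO as vehicle control. WST-1 reagent was then added for 3 h at 37 °C and absorbance read at 430 nm. IC50 came from linear inhibition, averaged over triplicates.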
For orientation: IC50 means the concentration that inhibits the measured activity by half. As to `CCC(C)n1ccnc1/C=C/C(=O)/C=C/c1nn(C)cc1Br` (stereo unspecified), the IC50 turned out to be 0.31 µM.

As to `CCC(C)n1ccnc1/C=C/C(=O)/C=C/c1cccc(C)n1` (stereo unspecified), the IC50 was determined as 0.26 µM.

With `CCCn1c(/C=C/C(=O)/C=C/c2ccccn2)nc2ccccc21`, the half-inhibitory concentration (IC50) is 0.17 µM.

As to `CCCC(C)n1ccnc1/C=C/C(=O)/C=C/c1nc2ccccc2n1C(C)CCC` (stereo unspecified), the 50% inhibitory concentration (IC50) came out at 0.37 µM.

Consider `CCC(C)n1ccnc1/C=C/C(=O)/C=C/c1cc(C)on1` (stereo unspecified), for which the IC50 was 0.24 µM.

Turning to `CCC(C)n1ccnc1/C=C/C(=O)/C=C/c1nccs1` (stereo unspecified), the half-maximal inhibitory concentration (IC50) amounted to 0.17 µM.

`Cc1nc(C(F)(F)F)c(/C=C/C(=O)/C=C/c2nc3ccccc3n2C(C)C)s1`: the concentration for half-maximal inhibition (IC50) was found to be 0.3 µM.

The test system of another data set is DU-145. The data set can be described thus: Antiproliferative activity against human DU145 cells assessed as decrease in cell viability after 3 days by WST assay. It is filed as functional, cell-based. The settings on record: DU-145, 72 h. In short, it runs like this: as §2
Consider `CCC(C)n1ccnc1/C=C/C(=O)/C=C/c1nn(C)cc1Br` (stereo unspecified), for which the IC50 is 0.28 µM.

Take `CCC(C)n1ccnc1/C=C/C(=O)/C=C/c1cccc(C)n1` (stereo unspecified): the half-inhibitory concentration (IC50) was 0.29 µM.

On to `CCCn1c(/C=C/C(=O)/C=C/c2ccccn2)nc2ccccc21`, for which the half-maximal inhibitory concentration (IC50) came out at 0.32 µM.

With `CCCC(C)n1ccnc1/C=C/C(=O)/C=C/c1nc2ccccc2n1C(C)CCC` (stereo unspecified), the half-inhibitory concentration (IC50) turned out to be 0.28 µM.

For the compound `CCC(C)n1ccnc1/C=C/C(=O)/C=C/c1cc(C)on1` (stereo unspecified), the IC50 came to 0.53 µM.

Take `CCC(C)n1ccnc1/C=C/C(=O)/C=C/c1nccs1` (stereo unspecified): the IC50 came out at 0.42 µM.

For `Cc1nc(C(F)(F)F)c(/C=C/C(=O)/C=C/c2nc3ccccc3n2C(C)C)s1`, the IC50 stood at 0.57 µM.

The next data set concerns PC-3. Briefly: Antiproliferative activity against human PC3 cells assessed as decrease in cell viability after 3 days by WST assay. It is filed as functional, cell-based. As to conditions: PC-3, 72 h. In short, it runs like this:
as §2
Take `CCC(C)n1ccnc1/C=C/C(=O)/C=C/c1nn(C)cc1Br` (stereo unspecified): the IC50 is 0.33 µM.

Regarding `CCC(C)n1ccnc1/C=C/C(=O)/C=C/c1cccc(C)n1` (stereo unspecified), the half-inhibitory concentration (IC50) stood at 0.26 µM.

On to `CCCn1c(/C=C/C(=O)/C=C/c2ccccn2)nc2ccccc21`, for which the half-maximal inhibitory concentration (IC50) stood at 0.25 µM.

As to `CCCC(C)n1ccnc1/C=C/C(=O)/C=C/c1nc2ccccc2n1C(C)CCC` (stereo unspecified), the IC50 was 0.14 µM.

Consider `CCC(C)n1ccnc1/C=C/C(=O)/C=C/c1cc(C)on1` (stereo unspecified), for which the IC50 amounted to 0.31 µM.

As to `CCC(C)n1ccnc1/C=C/C(=O)/C=C/c1nccs1` (stereo unspecified), the IC50 is 0.39 µM.

`Cc1nc(C(F)(F)F)c(/C=C/C(=O)/C=C/c2nc3ccccc3n2C(C)C)s1`: the 50% inhibitory concentration (IC50) was found to be 0.34 µM.

System in another data set: not listed separately
The data set can be described thus: Drug level in human liver microsomes treated with (1E,4E)-1-(1-Ethyl1H-benzo[d]imidazol-2-yl)-5-(2-methyl-4-(trifluoromethyl)thiazol-5-yl)penta-1,4-dien-3-one at 10 mM after 60 mins by UHPLC analysis. It is filed as ADME, microsome. The settings on record: 1 h. In short, it runs like this: as §1
As for `CCn1c(/C(O)=C/C(=O)/C=C/c2sc(C)nc2C(F)(F)F)nc2ccccc21`, the Drug metabolism result is listed as “Metabolite_Detected”.

As to `CCn1c(/C=C/C(=O)/C=C(\O)c2sc(C)nc2C(F)(F)F)nc2ccccc21`, the Drug metabolism entry was “Metabolite_Detected”.

Another data set deals with PWR-1E. The data set can be described thus: Antiproliferative activity against human PWR-1E cells expressing androgen receptor and PSA assessed as decrease in cell viability after 3 days by WST assay. It is filed as functional, cell-based. The settings on record: 72 h. In short, it runs like this: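 Non-malignant prostate epithelial PWR-1E (adenovirus 12/SV40-immortalized) was seeded at 5,000 per well. Cells were exposed for 3 days at 37 °C in a CO2 incubator to at least five concentrations, with DMSO as vehicle control. WST-1 reagent was then added for 3 h at 37 °C and absorbance read at 430 nm. IC50 came from linear inhibition, as the mean of triplicate determinations.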
Take `CCC(C)n1ccnc1/C=C/C(=O)/C=C/c1nn(C)cc1Br` (stereo unspecified): the IC50 was 0.14 µM.

For the compound `CCC(C)n1ccnc1/C=C/C(=O)/C=C/c1cccc(C)n1` (stereo unspecified), the IC50 is 0.13 µM.

On to `CCCn1c(/C=C/C(=O)/C=C/c2ccccn2)nc2ccccc21`, for which the IC50 was 0.02 µM.

`CCCC(C)n1ccnc1/C=C/C(=O)/C=C/c1nc2ccccc2n1C(C)CCC` (stereo unspecified): the IC50 stood at 0.04 µM.

For the compound `CCC(C)n1ccnc1/C=C/C(=O)/C=C/c1cc(C)on1` (stereo unspecified), the IC50 came out at 0.11 µM.

With `CCC(C)n1ccnc1/C=C/C(=O)/C=C/c1nccs1` (stereo unspecified), the IC50 came out at 0.14 µM.

As for `Cc1nc(C(F)(F)F)c(/C=C/C(=O)/C=C/c2nc3ccccc3n2C(C)C)s1`, the IC50 worked out at 0.05 µM.

System in the next data set: not listed separately
Briefly: Retention time of the compound. It is filed as physicochemical.
Settings: not given
In turn, `CCn1c(/C(O)=C/C(=O)/C=C/c2sc(C)nc2C(F)(F)F)nc2ccccc21` displayed a Retention_time of 4.54 min.

In turn, `CCC(C)n1ccnc1/C=C/C(=O)/C=C(\O)c1sc(C)nc1C(F)(F)F` (stereo unspecified) returned a Retention_time of 3.97 min.

As for `CCn1c(/C=C/C(=O)/C=C(\O)c2sc(C)nc2C(F)(F)F)nc2ccccc21`, the Retention_time is on record as 4.66 min.

`CCC(C)n1cc(O)nc1/C=C/C(=O)/C=C/c1sc(C)nc1C(F)(F)F` (stereo unspecified) yielded a Retention_time of 3.32 min.

In turn, `CCC(C)n1ccnc1/C(O)=C/C(=O)/C=C/c1sc(C)nc1C(F)(F)F` (stereo unspecified) registered a Retention_time of 3.7 min.
